Bioassay records as filed in PubChem BioAssay.
DENV2 CPE – protects cells from dengue virus 2 cytopathic effect; AID 651640; CPE inhibition, % at 9.99 µM; DENV2-infected cells, cytopathic effect rescue, plate reader; hit rate 1.7% among 350,000; in the data active = CPE inhibition above about 20%, passing the limit was not always enough; inconclusive = no clear call, values can overlap the other calls; tested in BHK-21 cells
SIRT5 inh – inhibitors of human sirtuin-5 desuccinylase | Purified SirT5, succinyl-peptide AMC, trypsin-coupled fluorescence | inhibition, % at 15 µM | hit rate 1.1% among 330,000; in the data active = inhibition above about 15%; inconclusive = no clear call, values can overlap the other calls
PglD DTNB – PglD (C. jejuni) enzyme inhibition; inhibition, % at 12.5 µM; purified PglD enzyme, DTNB colorimetric CoA detection; hit rate 0.098% among 360,000; in the data active = inhibition above about 16%, passing the limit was not always enough; inconclusive = no clear call, values can overlap the other calls
ERAP1 HTS inh – inhibitors of human ERAP1 aminopeptidase | inhibition, % at 10.7 µM | AID 652197 | recombinant ERAP1, Leu-AMC fluorescence, 60 min | hit rate 0.15% among 340,000;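 active = mean replicate inhibition of at least 30%, or all replicates individually reaching that 30% level; inactive = mean below 30% and not every replicate reaching it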
E-selectin induc – induces E-selectin expression in human endothelial cells; activation, % at 7.58 µM; hit rate 0.37% among 260,000; HUVEC E-selectin immunofluorescence imaging; normalized: neutral wells 0, TNF-alpha wells 100; AID 686992;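 active = mean E-selectin-positive cell signal at least 10% of the positive control, reached in at least 60% of replicates, without over 20% cell loss; inconclusive = no rule given, readout overlaps actives, possibly toxicity-flagged; inactive = the rest, including those meeting only one limit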
Target sequence (P16581 whole entry, looked up): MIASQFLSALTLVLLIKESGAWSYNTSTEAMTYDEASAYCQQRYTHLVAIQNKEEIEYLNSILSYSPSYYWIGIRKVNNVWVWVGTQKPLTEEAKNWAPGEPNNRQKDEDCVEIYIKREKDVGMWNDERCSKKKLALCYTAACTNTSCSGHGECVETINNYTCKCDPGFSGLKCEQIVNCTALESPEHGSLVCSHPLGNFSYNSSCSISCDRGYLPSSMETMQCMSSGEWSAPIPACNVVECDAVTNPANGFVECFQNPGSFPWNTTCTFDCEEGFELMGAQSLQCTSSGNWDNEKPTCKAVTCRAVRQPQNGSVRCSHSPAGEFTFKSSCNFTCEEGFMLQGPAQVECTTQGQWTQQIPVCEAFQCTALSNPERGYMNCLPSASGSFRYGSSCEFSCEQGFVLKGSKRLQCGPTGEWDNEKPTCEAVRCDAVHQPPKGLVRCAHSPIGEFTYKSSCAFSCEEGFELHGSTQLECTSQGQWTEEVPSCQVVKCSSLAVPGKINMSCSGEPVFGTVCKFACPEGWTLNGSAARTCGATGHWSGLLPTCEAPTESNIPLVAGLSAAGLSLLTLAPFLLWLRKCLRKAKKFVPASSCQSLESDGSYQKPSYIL
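Test system: HUVEC | Signal: Immunofluorescence imaging | Read-out: Percent E-selectin-positive cells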
Hits are given with their value; - = inactive; ? = inconclusive; . = no result shown. A selection: hits, their analogues and other compounds. The true share with any hit is near 2.5%.

SMILES	DENV2 CPE	SIRT5 inh	PglD DTNB	ERAP1 HTS inh	E-selectin induc
Cc1cc(C)c(S(=O)(=O)/N=C2\C=C(Nc3ccc(C(=O)O)cc3)C(=O)c3ccccc32)c(C)c1	-	-	-	-	-
OCC[C@@H]1C[C@@H](O)[C@H](O)[C@@]2(CCCO2)O1	-	-	.	-	.
COc1ccc(/C=C/C(=O)NCC2COc3ccccc3O2)c(OC)c1 (stereo not drawn)	-	-	-	-	-
O=C(NC1CCCC1)C(C1CC1)n1c(C2CCCC2)nc2ccccc21 (stereo not drawn)	51	-	.	-	-
C[C@@H]1CN([C@@H](C)CO)C(=O)CCCn2cc(nn2)CO[C@H]1CN(C)C(=O)C1CC1	-	-	-	-	-
COc1ccc(CN(C)C[C@@H]2OCCCC[C@@H](C)Oc3ccc(NS(=O)(=O)c4cn(C)cn4)cc3C(=O)N([C@H](C)CO)C[C@@H]2C)cc1	60.6	-	-	-	-
CNC(=O)C[C@H]1CC[C@@H]2[C@H](COc3ccc(NC(=O)c4ccc(F)c(F)c4)cc3C(=O)N2C)O1	95	-	-	-	-
C[C@H]1CN([C@@H](C)CO)C(=O)Cc2cc(NS(=O)(=O)c3cn(C)cn3)ccc2O[C@@H]1CN(C)Cc1ccc(C(=O)Nc2ccccc2N)cc1	21	.	-	-	-
C[C@H]1CCCCO[C@@H](CN(C)Cc2ccc(C(F)(F)F)cc2)[C@@H](C)CN([C@@H](C)CO)C(=O)c2cc(NS(=O)(=O)c3ccc(F)cc3)ccc2O1	-	20	-	-	-
Nn1c(COc2ccccc2)nnc1SCC(=O)O	.	.	-	.	.
O=C(C[C@@H]1CC[C@@H](NS(=O)(=O)c2ccc(F)cc2)[C@H](CO)O1)NCCc1ccncc1	-	-	-	-	-
COc1ccccc1C#Cc1ccc2c(c1)[C@@H]1[C@@H](CCN1C(C)=O)[C@@H](CO)N2C	-	-	-	-	-
COc1ccc(C(CNC(=O)CCNC(=O)c2ccc(Br)cc2)N2CCOCC2)cc1 (stereo not drawn)	38.9	-	-	-	-
COc1ccc(CCNC2CC(=O)N(C3CCCCC3)C2=O)cc1OC (stereo not drawn)	26	-	-	-	-
COc1ccccc1NC(=O)N1CC[C@@H]2[C@H]1c1cc(-c3ccc(F)cc3)ccc1N(C)[C@H]2CO	-	-	-	-	-
CC(C)(C)OC(=O)NCc1ccc(CNC(=O)c2nc[nH]c2C(=O)NCc2ccc(CNC(=O)OC(C)(C)C)cc2)cc1	-	16.0	-	-	-
COc1ccc(C(=O)N(CN2CCCC2=O)c2ccccc2OC)cc1OC	.	.	-	.	.
C[C@@H]1CN([C@@H](C)CO)C(=O)Cc2cc(NC(=O)c3ccncc3)ccc2O[C@H]1CN(C)Cc1ccc(Oc2ccccc2)cc1	-	-	-	-	313
N=C(N)c1ccccc1	-	-	-	-	-
C[C@H]1CN([C@@H](C)CO)C(=O)c2cc(C#CC3CCCCC3)cnc2O[C@@H]1CN(C)C(=O)Nc1ccccc1	-	15.4	-	.	-
CN(C)c1ccc(-c2cc3ccccc3c(=O)o2)cc1	114	.	-	-	.
C[C@H](CO)N1C[C@H](C)[C@H](CN(C)Cc2ccc(C(=O)Nc3ccccc3N)cc2)Oc2ccc(NC(=O)Cc3cn(C)c4ccccc34)cc2C1=O	-	23	-	-	.
C[C@@H]1CN([C@H](C)CO)C(=O)c2cc(NC(=O)NC3CCCCC3)ccc2O[C@H]1CN(C)C(=O)Nc1ccc(C(F)(F)F)cc1	-	-	-	-	-
O=S(=O)(c1cccs1)N1CCCCN2[C@@H](CO)[C@H](c3ccc(Br)cc3)[C@@H]2C1	33	-	-	-	-
c1ccc2[nH]c(Cn3nnc4ccccc43)nc2c1	-	.	-	.	-
C[C@H]1CN([C@@H](C)CO)C(=O)c2cccc(NS(=O)(=O)c3ccc(F)cc3)c2O[C@H]1CN(C)C(=O)Nc1ccc(F)cc1	-	-	-	-	-
CCCN(Cc1nnc(-c2ccccc2Cl)o1)C(=O)c1cc(S(=O)(=O)N2CCOCC2)ccc1F	-	15	-	-	.
C[C@H]1CCCCO[C@H](CN(C)S(=O)(=O)c2ccccc2)[C@@H](C)CN([C@@H](C)CO)C(=O)c2cc(NC(=O)CCCN(C)C)ccc2O1	41	-	-	-	-
CCCCn1c(N)c(N(CCOC)C(=O)C2CCN(C(=O)c3ccc(Cl)cc3)CC2)c(=O)[nH]c1=O	-	-	-	-	-
